Only some compounds are listed: those with a hit (about 2.2% of all), similar ones and a draw of the others.
APJ agonist: agonists of human apelin receptor APJ, primary screen, CHO-K1 cells, PathHunter beta-arrestin, luminescence; 0% DMSO wells, 100% apelin; activation, % at 20 µM; actives 0.11% (n = 330,000); AID 2520, 2010;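 active = activation more than six SD over the plate average, tested at 20 µM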;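 note: 0% = DMSO alone and 100% = apelin-13 at 10 nM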
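Assay system: CHO-K1 APJ beta-arrestin complementation cell line / Compound: single test compound dose, 20 µM final, 1% DMSO / Times: overnight seeding, 90 min compound at 25 °C, 1 h detection / Technique: beta-gal luminescence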
CXCR6 block: CXCR6 receptor inhibitors, primary screen, cell-based, beta-arrestin, luminescence, CHO-K1 PathHunter, 1536-well; AID 602244, 2012; C-X-C chemokine receptor type 6 (Homo sapiens), O00574; inhibition, % at 20 µM; actives 0.36% (n = 360,000); in the data active = inhibition above about 34%, passing the limit was not always enough;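 note: antagonist mode with CXCL16 agonist at 10 nM final; 0% = 10 nM CXCL16 with DMSO and 100% = unstimulated wells without agonist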
HTR2A ag: mouse Htr2a agonists via beta-arrestin recruitment, primary screen, cell-based, luminescence. CHO-K1 mHTR2A beta-arrestin complementation; percent of 30 µM serotonin response. activation, % at 7.6 µM. actives 0.66% (n = 360,000);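 active = activation above a run cutoff, the mean activation of all tested compounds plus 3 SD, cut at about 14% in these data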;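 note: 0% = plate median of compound wells and 100% = 30 µM serotonin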
CCR6 antagonist: CCR6 receptor antagonists, primary screen, cell-based, CHO-K1, luminescence, beta-arrestin, uHTS; C-C chemokine receptor type 6 (Homo sapiens), P51684; CHO-K1 CCR6 PathHunter beta-arrestin, CCL20-stimulated; inhibition, % at 20 µM; actives 0.49% (n = 340,000); AID 493098, 2011;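 active = compounds whose inhibition of the agonist-driven luminescence signal at 20 µM reaches about 50%, limit read from the data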;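 note: cells stimulated with CCL20 at 14 nM final; plate controls were DMSO with CCL20 for no effect and DMSO without agonist for full effect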
APJ antagonist: antagonists of human apelin receptor APJ, primary screen, CHO-K1 cells, beta-arrestin complementation, luminescence. actives 0.32% (n = 330,000). P35414. inhibition, % at 20 µM. AID 2521, 2010;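 active = inhibition above about 40% at 20 µM, limit read from the data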;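 note: cells challenged with 10 nM apelin-13 agonist together with compound; plate controls were apelin-13 plus DMSO wells for no effect and DMSO wells lacking apelin-13 for full effect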
EBI2 block: EBI2 receptor antagonists, beta-arrestin recruitment, primary screen, cell-based, luminescence, 7a,25-OHC stimulation, uHTS; inhibition, % at 5 µM; G-protein coupled receptor 183 (Homo sapiens), P32249; 7a,25-OHC stimulated; actives 0.81% (n = 360,000); in the data active = inhibition above about 38%;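 note: enzyme fragment complementation signal reports receptor beta-arrestin coupling in cells; 0% = agonist plus DMSO wells and 100% = wells without agonist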
Target sequence (P32249 whole entry, looked up, the tested form may be a part): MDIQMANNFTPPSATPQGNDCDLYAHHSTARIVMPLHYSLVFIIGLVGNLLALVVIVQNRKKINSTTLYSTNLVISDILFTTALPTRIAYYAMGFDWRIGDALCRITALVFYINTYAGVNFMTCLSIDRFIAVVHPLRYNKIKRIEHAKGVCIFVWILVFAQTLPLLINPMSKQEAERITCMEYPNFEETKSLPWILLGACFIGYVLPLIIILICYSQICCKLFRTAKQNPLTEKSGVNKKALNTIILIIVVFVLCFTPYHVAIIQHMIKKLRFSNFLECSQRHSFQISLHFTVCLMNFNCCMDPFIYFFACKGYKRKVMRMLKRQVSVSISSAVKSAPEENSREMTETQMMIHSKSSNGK
MOR ag counter: OPRM1 agonists via beta-arrestin recruitment, confirmation, counter-screen for mouse HTR2A agonist project, cell-based, luminescence, single concentration; shares compounds with HTR2A ag; U2OS OPRM1 beta-arrestin PathHunter; DMSO 0%, DAMGO 9.3 µM 100%; activation, % at 9.3 µM; actives 5.3% (n = 2,300);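 active = mean activation above the mean of DMSO-only wells plus 3 SD, cut at about 0.5% in these data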
m5-HT2A ag conf: mouse HTR2A agonists, beta-arrestin recruitment, confirmation, cell-based, luminescence, CHO-K1 PathHunter, triplicate; shares compounds with HTR2A ag; DMSO 0%, 30 µM serotonin 100%; activation, % at 7.6 µM; actives 19% (n = 2,300); AID 624381, 2012;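 active = mean activation across triplicates above the hit threshold derived in the original primary screen, cut at about 15% in these data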
An asterisk follows results filed as active; . = no result shown.

SMILES	APJ agonist	CXCR6 block	HTR2A ag	CCR6 antagonist	APJ antagonist	EBI2 block	MOR ag counter	m5-HT2A ag conf
COc1ccc(N2CCN(C(=O)C(=O)c3cn(CC(=O)N4CCCC4)c4ccccc34)CC2)cc1	.	-6.3	-1.7	.	.	-9.1	.	.
Cc1oc2c(c1C(=O)c1ccc(Cl)cc1)C(=O)C(=O)c1ccccc1-2	.	25.2	2.7	43.4	.	-9.3	.	.
Cc1cc([N+](=O)[O-])ccc1NC(=O)c1cncc(Br)c1	2.1	3.7	15.8*	13.0	5.9	2.6	-0.5	-4.9
Cc1ccc(S(=O)(=O)N2[C@@H](CO)CO[C@H]2CC(=O)c2ccc(F)cc2)cc1	.	.	-4.2	.	.	-0.5	.	.
NS(=O)(=O)c1ccc(CCNC(=O)CCNC(=O)c2ccco2)cc1	-0.2	2.4	4.6	6.5	2.2	4.6	.	.
CC1(C(=O)NCc2cccs2)Cc2c(-c3ccc4c(c3)OCO4)ccnc2O1 (stereo not given)	.	2.8	-0.4	.	.	-10.1	.	.
Cc1ccn2cc(C(=O)N3CCCC(Nc4ccc(F)cc4)C3)nc2c1 (stereo not given)	-1.2	-10.0	18.5*	3.9	27.0	-14.8	-0.8	1.1
N#CCN1CCCC(C(N)=O)C1 (stereo not given)	-0.8	-2.8	19.5*	-0.9	-0.8	-2.6	-0.4	-4.0
COc1cccc(C(=O)NCC(=O)OCC(=O)Nc2cc(OC)c([N+](=O)[O-])cc2C)c1	0.5	-3.6	17.0*	14.4	-6.7	-12.8	-0.7	-4.3
CC(C(=O)NCc1ccco1)n1nc(-c2ccccc2)c2cc(Cl)ccc21 (stereo not given)	-4.0	1.9	2.6	8.1	1.5	14.4	.	.
Clc1ccc(CN2CCN(c3ncccn3)CC2)cc1Cl	-1.4	-12.5	27.1*	9.8	-13.9	3.5	0.0	112.1*
CCN(CC)S(=O)(=O)c1ccc(N2CCOCC2)c(NC(=O)c2nn(C(C)C)c(=O)c3ccccc23)c1	.	12.6	1.4	.	.	14.3	.	.
CCc1nc2ccc(C(=O)Nc3cccc(OCC(=O)N(C)C)c3)cn2c1N(C)Cc1cc2ccccc2s1	.	0.5	-1.6	.	.	3.4	.	.
COc1ccc(-c2n[nH]c(C)c2-c2ccc(Cl)cc2)c(O)c1OC	10.0	11.5	22.0*	-0.5	-12.5	-14.6	0.4	6.6
CC(=O)NCc1nc2ccccc2n1C(C)C	-3.4	1.7	18.1*	5.2	1.3	-6.3	-0.4	-3.0
c1cncc(CNc2nc(N3CCOCC3)nc(N3CCOCC3)n2)c1	2.8	-2.3	16.4*	19.8	-3.4	1.1	-0.5	-5.5
Cc1cc(OCC(=O)OCC(=O)NC2CCCC2)ccc1Cl	-3.9	-0.9	-8.7	-2.0	-0.2	1.0	.	.
CCOC(=O)C[C@@H]1OC[C@H](Cc2ccccc2)N1S(=O)(=O)c1ccc(C)cc1	.	.	1.8	.	.	12.0	.	.
O=C(/C=C/c1ccccc1Cl)N(c1ccccn1)C1CCCCC1	-4.3	10.7	15.9*	16.5	-2.3	3.3	-0.3	39.6*
Cc1cccc(NC(=O)CSc2nnc(-c3ccc(S(=O)(=O)N4CCOCC4)cc3)n2C)c1	1.8	-0.2	28.9*	9.5	10.6	-4.7	0.8*	0.5
NC(=O)CSc1nnc(-c2ccc(O)cc2)n1Cc1ccco1	4.6	-3.4	-2.4	-0.9	0.4	-8.9	.	.
